Results on 3 compounds are retold here after ChEMBL document CHEMBL1136005 (J Med Chem, 2002).

A short description of series [1]: Plasma concentration was determined after 8 hr at a dose 30 mg/kg administered orally to rat-6. The format is ADME, organism-based. On the set-up: dose 30 mg/kg, route oral. The settings on record: po. An outline of the steps:
(§1)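 Sprague-Dawley rats, n=2 per compound, dosed orally at 30 mg/kg. Plasma drug concentration measured 1 and 8 h after dosing.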

The target in series [2] is Platelet-derived growth factor receptor (Homo sapiens, UniProt P09619+P16234). The series can be described thus: Concentration required for 50% inhibition against autophosphorylation of Platelet-derived growth factor receptor beta in intact cells using a two site ELISA. The series is classed as cell-based. A general note: In an ELISA, binding on a coated surface is turned into a signal by an enzyme label.

Series [3] can be described thus: Plasma concentration was determined after 1 hr at a dose 30 mg/kg administered orally to rat-5. The settings on record: po. The format is ADME, organism-based. The arrangement: dose 30 mg/kg, route oral. An outline of the steps: as §1
Series [4] is described as follows: Plasma concentration was determined after 8 hr at a dose 30 mg/kg administered orally to rat-5. The series is classed as ADME, organism-based. The arrangement: dose 30 mg/kg, route oral. The settings on record: po. Put shortly:
as §1

Series [5] is described as follows: Plasma concentration was determined after 1 hr at a dose 30 mg/kg administered orally to rat-6. The format is ADME, organism-based. On the set-up: dose 30 mg/kg, route oral. The settings on record: po. An outline of the steps: as §1
The nature of series [6]: pharmacokinetic parameter was evaluated after oral administration of 30 mg/kg to rat. The series is classed as ADME, organism-based. The settings on record: in vivo. The arrangement: dose 30 mg/kg, route oral. Put shortly:
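Sprague-Dawley rats, n=3, dosed orally at 30 mg/kg. Plasma drug concentrations were followed to derive Tmax (h), Cmax (µg/mL), T1/2 (h) and AUC0-∞ (µg h/mL).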

Series [7] can be described thus: Plasma concentration was determined after 8 hr at a dose 30 mg/kg administered orally to rat-16. The arrangement: dose 30 mg/kg, route oral. The settings on record: po. The series is classed as ADME, organism-based. An outline of the steps:
as §1

The nature of series [8]: Plasma concentration was determined after 8 hr at a dose 30 mg/kg administered orally to rat-15. The format is ADME, organism-based. On the set-up: dose 30 mg/kg, route oral. Conditions: po. An outline of the steps:
as §1

Series [9] is described as follows: Lipophilicity was reported. The settings on record: octanol/water. The format is physicochemical.
Series [10] can be described thus: Plasma concentration was determined after 1 hr at a dose 30 mg/kg administered orally to rat-15. The series is classed as ADME, organism-based. The arrangement: dose 30 mg/kg, route oral. Conditions: po. An outline of the steps: as §1
The nature of series [11]: Plasma concentration was determined after 1 hr at a dose 30 mg/kg administered orally to rat-16. The series is classed as ADME, organism-based. The arrangement: dose 30 mg/kg, route oral. Conditions: po. An outline of the steps:
as §1

Series [12] in a line: Plasma concentration was determined after 1 hr at a dose 30 mg/kg administered orally to rat-12. The format is ADME, organism-based. On the set-up: dose 30 mg/kg, route oral. The settings on record: po. Put shortly:
as §1

The nature of series [13]: Solubility in aqueous phosphate buffer (pH 7.4) at 20c was determined. The series is classed as physicochemical.
Series [14] in a line: Plasma concentration was determined after 1 hr at a dose 30 mg/kg administered orally to rat-11. The arrangement: dose 30 mg/kg, route oral. The format is ADME, organism-based. The settings on record: po. Put shortly: as §1
Series [15] can be described thus: Plasma concentration was determined after 8 hr at a dose 30 mg/kg administered orally to rat-12. The series is classed as ADME, organism-based. On the set-up: dose 30 mg/kg, route oral. The settings on record: po. An outline of the steps: as §1
Series [16] can be described thus: Plasma concentration was determined after 8 hr at a dose 30 mg/kg administered orally to rat-11. The arrangement: dose 30 mg/kg, route oral. The format is ADME, organism-based. The settings on record: po. An outline of the steps: as §1

Values after ≈ are worked out from the molar mass of the structure shown.

As a reminder, the IC50 is the concentration at which inhibition is half-maximal. The low end stands for higher potency, the high end for lower potency. In general, AUC refers to the area under the concentration-time curve, a measure of exposure. What is called Cmax is the maximum level reached in the sampled fluid or tissue. The Tmax is the time from dosing to the highest level. The term half-life denotes how long it takes for the measured level to halve. Higher therefore signals slow decline. As a reminder, the logD is lipophilicity at a set pH, counting ionised and neutral species. The solubility is the concentration that dissolves in the medium under given conditions.

For the compound `COc1cc2ncnc(N3CCN(C(=S)NCc4ccc(Cl)cc4)CC3)c2cc1OC`, the concentration at 8 h was less than 100 ng/mL in [1] and 1300 ng/mL in series [4]. This compound returned an IC50 in series [2] of 70 nM. Moreover, the concentration at 1 h is 2400 ng/mL in series [3] and less than 100 ng/mL in [5].

Regarding `COc1cc2ncnc(N3CCN(C(=S)NCc4ccco4)CC3)c2cc1OC`, in series [6], the AUC is 95.8 µg·h/mL, the concentration peaked (Cmax) at 7200 ng/mL, the Tmax came to 3.67 h and the half-life was 3.33 h. For the same compound, in series [7], the concentration at 8 h is 1400 ng/mL. The IC50 in [2] was 330 nM. The compound further returned a concentration at 8 h in series [8] of 1200 ng/mL. The logD in series [9] amounted to 2.75. In [10], the concentration at 1 h was found to be 3000 ng/mL. The concentration at 1 h in [11] turned out to be 3700 ng/mL.

Turning to `COc1cc2ncnc(N3CCN(C(=O)Nc4ccsc4)CC3)c2cc1OC`, in [6], the AUC stood at 145 µg·h/mL, the maximum concentration (Cmax) is 15900 ng/mL, the Tmax is 3.33 h and the half-life was 4.25 h. The logD in [9] was determined as 2.72. The same compound gave a concentration at 1 h in series [12] of 7700 ng/mL. The compound further registered a solubility in [13] of 2 µg/mL (≈ 5.01 µM). Moreover, the concentration at 1 h in series [14] came out at 12400 ng/mL. Further, the concentration at 8 h in [15] is 700 ng/mL. Further, in series [16], the concentration at 8 h was determined as 3700 ng/mL.
